64 molecules from PubChem BioAssay AID489031 (Sanford-Burnham Center for Chemical Genomics, 2010) can be followed below.

Hit rate of the full screen: of about 330,000 compounds, about 1,000 (0.3%) were called active. The full list was thinned out, with actives kept by preference. Unmarked numbers belong to inactive results.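 Rule for the calls: active = activity change at or below -40% at 20 µM; inactive = the rest.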

Chain of Apoptotic protease-activating factor 1 (Homo sapiens) (O14727 whole entry, looked up): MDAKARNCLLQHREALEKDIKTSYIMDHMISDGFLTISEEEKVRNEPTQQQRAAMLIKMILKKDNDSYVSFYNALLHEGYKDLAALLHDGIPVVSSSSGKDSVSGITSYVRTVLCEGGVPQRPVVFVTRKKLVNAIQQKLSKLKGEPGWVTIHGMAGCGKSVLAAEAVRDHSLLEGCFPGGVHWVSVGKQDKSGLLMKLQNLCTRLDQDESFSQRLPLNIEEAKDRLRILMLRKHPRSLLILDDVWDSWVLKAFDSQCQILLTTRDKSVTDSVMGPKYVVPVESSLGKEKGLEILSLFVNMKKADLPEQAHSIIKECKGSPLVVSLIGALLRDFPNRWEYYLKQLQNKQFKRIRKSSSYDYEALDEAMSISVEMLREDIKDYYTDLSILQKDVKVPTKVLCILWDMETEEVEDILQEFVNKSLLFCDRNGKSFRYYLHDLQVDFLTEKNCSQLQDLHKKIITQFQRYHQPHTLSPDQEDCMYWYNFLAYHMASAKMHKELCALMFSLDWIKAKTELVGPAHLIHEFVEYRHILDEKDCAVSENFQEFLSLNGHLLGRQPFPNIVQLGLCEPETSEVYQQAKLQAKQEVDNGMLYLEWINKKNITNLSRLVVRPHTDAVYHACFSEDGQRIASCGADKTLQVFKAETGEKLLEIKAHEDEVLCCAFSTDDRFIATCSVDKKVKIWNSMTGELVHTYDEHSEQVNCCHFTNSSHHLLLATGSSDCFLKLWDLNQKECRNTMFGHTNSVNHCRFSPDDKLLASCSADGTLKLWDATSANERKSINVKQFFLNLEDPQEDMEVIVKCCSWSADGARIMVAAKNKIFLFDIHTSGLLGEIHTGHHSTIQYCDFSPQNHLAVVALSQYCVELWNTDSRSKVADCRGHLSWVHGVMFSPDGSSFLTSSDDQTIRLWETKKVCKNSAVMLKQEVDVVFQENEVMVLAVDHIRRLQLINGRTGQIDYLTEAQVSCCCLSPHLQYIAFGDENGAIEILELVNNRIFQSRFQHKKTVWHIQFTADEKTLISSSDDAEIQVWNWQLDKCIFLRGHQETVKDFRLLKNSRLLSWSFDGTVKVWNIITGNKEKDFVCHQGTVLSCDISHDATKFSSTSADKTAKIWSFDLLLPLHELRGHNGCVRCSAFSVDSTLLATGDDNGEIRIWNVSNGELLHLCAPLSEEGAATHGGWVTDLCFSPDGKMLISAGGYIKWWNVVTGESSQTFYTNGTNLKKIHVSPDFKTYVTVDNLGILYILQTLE

In this assay the target is Apoptotic protease-activating factor 1 (Homo sapiens) (UniProt O14727). Nature of the assay: activators of human Apaf-1 apoptosome, primary screen, biochemical, DEVD-Rh110 fluorescence, uHTS (AID 489031). The conditions noted are these: Apaf-1 apoptosome caspase-3 activation, at 20 µM, hits give low values. The gist of the method:
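Schedule: 30 min preincubation, 50 min reaction, room temperature / System: biochemical Apaf-1 apoptosome reconstitution / Medium: 20 mM HEPES pH 7.5 with CHAPS, BSA / Evaluation: Caspase-3 cleavage activity downstream of Apaf-1 activation / Detection: Caspase-3-released Rh110 fluorescence, 540 nm emission, 480 nm excitation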
Regarding `O=C(O)c1cc(Cl)c(Cl)cc1C(=O)Nc1cccc2ncccc12`, the activity change, negative = activation was 80.4%.

In the case of `COCCn1nnnc1C(c1cc2ccc(OC)cc2[nH]c1=O)N1CCc2ccccc2C1` (centres undefined), the activity change, negative = activation is 56.8%.

For `O=c1[nH]cnc2c1c(-c1ccccc1)cn2-c1ccc(F)cc1`, the activity change, negative = activation was -47% (active).

As for `NC(N)=N/N=C/c1ccc(OCc2ccc(Cl)cc2Cl)cc1`, the activity change, negative = activation is 65.5%.

Turning to `CN1CCN(CCCNC(=O)c2ccc(/C=C3\Oc4ccccc4N(Cc4ccc(Cl)cc4)C3=O)cc2)CC1`, the activity change, negative = activation was 56.6%.

On to `Oc1ccc(N=Cc2c(O)ccc3ccccc23)cc1`, for which the activity change, negative = activation was 87.2%.

Turning to `Cc1ccc(-c2ccc(/C=N/NC(=O)CN3CCOCC3)o2)cc1[N+](=O)[O-]`, the activity change, negative = activation is 73.9%.

On to `COC(=O)[C@H]1[C@H]2C[C@H]3c4[nH]c5ccccc5c4CCN3C[C@@H]2CC[C@@H]1O`, for which the activity change, negative = activation is 13.4%.

In the case of `O=C1Nc2ccc([N+](=O)[O-])cc2C1=Nc1cccc(CO)c1`, the activity change, negative = activation was 41.2%.

In the case of `C#CCOCCOCCOCCNc1nc(N2CCN(C(=O)C([C@@H](C)O)n3cc([C@@H](N)CCCCN)nn3)CC2)nc(N2CCN(C(=O)[C@H](CCCCN)n3cc(CN)nn3)CC2)n1` (some centres undefined), the activity change, negative = activation was 42.2%.

For the molecule `COc1cccc(C(=O)Nc2ccc(N3CCCC3)cc2)c1`, the activity change, negative = activation is -89.7% (active).

Consider `Cc1cc(N2CCCC2)ccc1NC(=O)COc1ccc(Cl)cc1`, for which the activity change, negative = activation is 62.2%.

On to `COc1cc(C2C(C#N)=C(N)Oc3n[nH]c(-c4ccccn4)c32)cc(OC)c1OC` (centres undefined), for which the activity change, negative = activation is -84.8% (active).

For the molecule `COc1ccc(-c2nc3cc(C)ccn3c2NC2CCCCC2)cc1SC1CCCCC1`, the activity change, negative = activation was 48.4%.

Regarding `Oc1ccc(N=Cc2sc3ccccc3c2Cl)cc1`, the activity change, negative = activation was 64.8%.

`Cc1ccc(Nc2nc(CSc3nnc(-c4ccncc4)n3-c3ccccc3C)cs2)cc1`: the activity change, negative = activation is -54.9% (active).

As to `O=C(CCc1ccccc1)NNC(=O)c1ccc(Br)cc1`, the activity change, negative = activation was -96.1% (active).

In the case of `O=C(CSc1ccc(-c2ccc(-n3cccn3)cc2)nn1)Nc1ccc([N+](=O)[O-])cc1`, the activity change, negative = activation is -70.1% (active).

Turning to `CCn1cc(CN2CCC(C(=O)Nc3cccc(-c4cccc(Cl)c4)c3)CC2)c(C)n1`, the activity change, negative = activation is 40.5%.

In the case of `Cc1ccc(C(=O)N/N=C\c2cc(Br)c(Br)o2)cn1`, the activity change, negative = activation is 75.4%.

Take `CCOc1[nH]n(-c2ccc(Cl)cc2)c(=O)c1C=Nc1ccc(O)cc1`: the activity change, negative = activation was 66.9%.

Take `c1ccc(CSc2nnc(-c3ccco3)c(-c3ccco3)n2)cc1`: the activity change, negative = activation was 49.6%.

For the molecule `O=c1cc(N2CCCCC2)c(-c2ccccc2)nn1Cc1cccc(F)c1`, the activity change, negative = activation is 44%.

With `CCOc1c(Br)cc(/C=C2\C(=O)N(CCC#N)N=C2C)cc1OC`, the activity change, negative = activation is 75.9%.

For the molecule `C/C(=N\NC(=O)CNc1cccc2ccccc12)c1ccc(Br)s1`, the activity change, negative = activation was 90.2%.

In the case of `CCN1C[C@@H]2[C@@H]3C(=O)N(Cc4ccccc4)C(=O)[C@@H]3[C@](Cc3ccccc3)(C(=O)OC)N2C1=NC1CCCCC1`, the activity change, negative = activation is 41.2%.

`C=CCNC(=O)c1ccc(C)c(Br)c1`: the activity change, negative = activation was -44.1% (active).

For `Cc1ccc(S(=O)(=O)N2CCOCC2)cc1C(=O)NC(=S)N(Cc1ccccc1)C(C)C`, the activity change, negative = activation is -57.7% (active).

With `Cc1cc(C)n(-c2nc(SCC(=O)N3CCCC3)c3c4c(sc3n2)CCCC4)n1`, the activity change, negative = activation is 43.6%.

As for `Cc1ccc2c(c1)C1CN(C)CCC1N2S(=O)(=O)c1ccc(Oc2ccc([N+](=O)[O-])cc2)cc1` (centres undefined), the activity change, negative = activation is 59.9%.

As for `Clc1ccc(C2=CSC3=Nc4cccc5cccc(c45)N23)cc1`, the activity change, negative = activation was 90%.

`CCOCCCNC(=O)c1c[nH]c2cc(C)ccc2c1=O`: the activity change, negative = activation was -152% (active).

For the molecule `O=C(Nc1cccc(-c2nc3ccccc3[nH]2)c1)c1ccc(C(=O)Nc2cccc(-c3nc4ccccc4[nH]3)c2)cc1`, the activity change, negative = activation is -44% (active).

Regarding `CCCCCCc1cc2cc(-c3nnc(-c4ccccc4)o3)c(=O)oc2cc1O`, the activity change, negative = activation is 67.8%.

Regarding `CC1COc2ccccc2N1C(=O)c1cccnc1Cl` (centres undefined), the activity change, negative = activation was -62.8% (active).

Take `CC(C)OCCCNC(=S)N1CCC(C(=O)c2ccc3c(c2)OCCO3)CC1`: the activity change, negative = activation is -164% (active).

Turning to `O=C(N/N=C\c1cccnc1)c1cc(-c2ccccc2)nc2c(Cl)cccc12`, the activity change, negative = activation is 40.1%.

As for `C=CCn1c(N)c(C(=O)OCC(C)C)c2nc3ccccc3nc21`, the activity change, negative = activation is 54.1%.

For the molecule `N#Cc1c(N2CCCCC2)nc(N)c2c(N)nc(SCC(=O)O)cc12`, the activity change, negative = activation was 96%.

On to `Cc1ccc(N=C2NC(=O)/C(=C/C=C/c3ccco3)S2)cc1C`, for which the activity change, negative = activation was 61.8%.

On to `C(=N/Nc1cc(N2CCOCC2)nc(N2CCOCC2)n1)/c1ccccc1`, for which the activity change, negative = activation is 76.5%.

As for `Cc1c(-c2nn(C)c(=O)c3ccccc23)oc2ccc(F)cc2c1=O`, the activity change, negative = activation was 82%.

Regarding `COC(=O)C(C)N(C#N)c1nc(C)nc(C)n1` (centres undefined), the activity change, negative = activation was -363% (active).

With `CC(C)Cn1c(N)c(C(=O)NCc2cccs2)c2nc3ccccc3nc21`, the activity change, negative = activation is 63.4%.

As to `CCOC(=O)c1ccc(Nc2cc3ccccc3c(=O)[nH]2)cc1`, the activity change, negative = activation is 92.5%.

Consider `CCN1C(=O)c2cccc3c(N)ccc1c23`, for which the activity change, negative = activation was 97.1%.

`O=c1[nH]c2c(c(=O)n1Cc1ccccc1)CCC2`: the activity change, negative = activation is -300% (active).

Turning to `Cc1cc2oc3ccc(NCCC4CCCN4C)cc3c(=O)c2cc1C` (centres undefined), the activity change, negative = activation was 46.9%.

As to `Cc1oc2c(c1C(=O)N1CCOCC1)C(=O)c1ccccc1C2=O`, the activity change, negative = activation is 65.9%.

Take `NC(N)=NCCCc1cn(CC(=O)N2CCNCC2)nn1`: the activity change, negative = activation is 40.2%.

Take `N#CC1(C#N)C(C(=O)C23CC4CC(CC(C4)C2)C3)C12CCOCC2` (centres undefined): the activity change, negative = activation is -214% (active).

On to `C#CCOCCOCCOCCNc1nc(N2CCN(C(=O)CCCCCCCCCCNC(=O)Cn3cc(CCCCCN)nn3)CC2)nc(N2CCN(C(=O)CCCCCCCCCCNC(=O)[C@H](CO)n3cc(CCCSC)nn3)CC2)n1`, for which the activity change, negative = activation is 60.7%.

On to `CC(=O)Nc1ccc(Nc2cc(C)nc(Nc3ccc(NC(C)=O)cc3)n2)cc1`, for which the activity change, negative = activation is 46.2%.

Consider `COc1ccc(Cl)cc1NC(=O)CCS(=O)(=O)c1ccc(Br)cc1`, for which the activity change, negative = activation was -182% (active).

For `COc1ccc(NC(=O)CN(Cc2ccccc2)S(C)(=O)=O)cc1OC`, the activity change, negative = activation was 40.8%.

On to `c1ccc(C[C@H]2CNCCN2CCC23CC4CC(CC(C4)C2)C3)cc1`, for which the activity change, negative = activation was 47.5%.

Regarding `CC(C)CC[n+]1ccn(C2=C([O-])c3ccccc3C(=O)/C2=N\S(=O)(=O)c2ccccc2)c1`, the activity change, negative = activation is 55.3%.

For the molecule `Clc1cccc(-c2nc3nc4ccccc4nc3n2Cc2ccco2)c1`, the activity change, negative = activation is -136% (active).

On to `O=C(Nc1ccccc1F)c1ccccc1-c1ccccc1`, for which the activity change, negative = activation is -42.2% (active).

`CCOC(=O)C1CCN(C(=O)c2cccc(S(=O)(=O)N(CC)c3ccccc3)c2)CC1`: the activity change, negative = activation was 45.2%.

Consider `Clc1ccccc1CSc1nnc(-c2ccco2)c(-c2ccco2)n1`, for which the activity change, negative = activation was 49.9%.

Turning to `CC(C)N1CCC(NC(=O)Nc2ccccc2)CC1`, the activity change, negative = activation was -331% (active).

In the case of `CCCCNC(=O)C(C)N(CCN(C)C)C(=O)CCCCCN1C(=O)NC(c2ccc(Cl)cc2)C(C(=O)OCc2ccccc2)=C1C` (centres undefined), the activity change, negative = activation is 67.1%.

As to `CN(CCOc1ccc(CC2SC(=O)NC2=O)cc1)c1ccccn1` (centres undefined), the activity change, negative = activation is -0.067%.
